Data reported in ChEMBL document CHEMBL1154990, “Three new cytochalasins produced by an endophytic fungus in the genus Rhinocladiella” (2000).

Experiments:
SW-620 = assay: Cytotoxicity against human SW620 cells after 72 hrs; format: functional
In short: (§1)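 Cells seeded at 2.5×10^4 cells/mL (150 μL per well) and preincubated ~24 h at 37 °C, 5% CO₂. Compounds dissolved at 1.0 mg/mL in MeOH (stock), 50 μL added, then serially diluted 4-fold for eight concentrations. After 72 h further incubation, cells fixed with HBSS–formaldehyde–water (1:1:8) for 10 min. Stained with 0.0075% crystal violet for 15 min. Concentration giving total cell kill (IC100) read.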

HCT-116 = assay: Cytotoxicity against human HCT116 cells after 72 hrs; format: functional; in short: as §1
[1] = Cytotoxicity against human A2780S cells after 72 hrs; format: functional, A2780; in short: as §1

Row | Compound | IC100 (SW-620) | IC100 (HCT-116) | IC100 [1]
1 | CC1/C=C/C(=O)O[C@@]23C(=O)N[C@@H](Cc4ccccc4)[C@@H]2[C@H](C)[C@@]2(C)O[C@H]2[C@@H]3/C=C/CC(C)C1O (stereo partly specified) | 15.6 µg/mL | 3.91 µg/mL | 3.91 µg/mL
2 | CC1CCC(=O)O[C@@]23C(=O)N[C@@H](Cc4ccccc4)[C@@H]2[C@H](C)[C@@]2(C)O[C@H]2[C@@H]3/C=C/CC(CO)C1=O (stereo partly specified) | – | 15.6 µg/mL | 3.91 µg/mL
3 | CC1CCC(=O)O[C@@]23C(=O)N[C@@H](Cc4ccccc4)[C@@H]2[C@H](C)[C@@]2(C)O[C@H]2[C@@H]3/C=C/CC(C)(O)C1=O (stereo partly specified) | 62.5 µg/mL | 15.6 µg/mL | 15.6 µg/mL
4 | C[C@H]1C/C=C/[C@H]2[C@@H]3O[C@]3(C)[C@@H](C)[C@H]3[C@H](Cc4ccccc4)NC(=O)[C@]32OC(=O)O/C=C/[C@@](C)(O)C1=O [CYTOCHALASIN E] | 0.977 µg/mL | 0.244 µg/mL | <0.0153 µg/mL
